Source: ChEMBL document CHEMBL5625189, “Discovery of new diaryl ether inhibitors against Mycobacterium tuberculosis targeting the minor portal of InhA” (Eur J Med Chem, 2023)
The source made the active and inactive calls. No cut-off for these calls is given here.

Legend:
[1] = target: T1, Enoyl-[acyl-carrier-protein] reductase [NADH] (Mycobacterium tuberculosis, UniProt P9WGR1); assay: Inhibition of his6-tagged Mycobacterium tuberculosis InhA using trans-2-dodecenoyl-coenzyme as substrate in presence of […]
T1 sequence (P9WGR1 whole entry): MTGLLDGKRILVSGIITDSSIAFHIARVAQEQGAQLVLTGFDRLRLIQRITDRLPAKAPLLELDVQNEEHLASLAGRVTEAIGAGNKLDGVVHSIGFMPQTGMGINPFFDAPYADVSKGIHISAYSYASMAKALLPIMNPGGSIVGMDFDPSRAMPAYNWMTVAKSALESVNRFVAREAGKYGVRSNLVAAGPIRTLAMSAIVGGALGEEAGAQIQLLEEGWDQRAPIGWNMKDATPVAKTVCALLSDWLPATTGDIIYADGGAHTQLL

[2] = tested on: Mycobacterium tuberculosis; assay: Antimycobacterial activity against Mycobacterium tuberculosis H37Rv assessed as reduction in microbial growth incubated for 6 days by broth dilution method; format: functional; conditions: 144 h, time 6 day
How it was run: (§1)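 Mtb H37Rv pellicle cells dispersed with glass beads in 7H9-0.2% glycerol, clumps removed by low-speed spin; twofold serial dilutions (DMSO stocks 1 or 10 mM) in 7H9, inoculum OD600 0.1; 6 days at 37 °C, then MTT added, 1 day more; SDS solubilisation, OD 570 nm; MIC = lowest concentration inhibiting growth, ≥3 independent experiments.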

[3] = target: T2, Enoyl-[acyl-carrier-protein] reductase [NADH] (Mycobacterium tuberculosis) (UniProt P9WGR1); assay: Inhibition of his6-tagged Mycobacterium tuberculosis InhA using trans-2-dodecenoyl-coenzyme as substrate at 200 uM in presence of […] relative to control
T2 sequence (whole entry): T1 sequence (P9WGR1 whole entry)

[4] = target: T1, Enoyl-[acyl-carrier-protein] reductase [NADH]; assay: Inhibition of Mycobacterium tuberculosis H37Rv InhA using trans-2-dodecenoyl-coenzyme A as substrate in presence of NADH
[5] = target: T2, Enoyl-[acyl-carrier-protein] reductase [NADH] (Mycobacterium tuberculosis); assay: Inhibition of his6-tagged Mycobacterium tuberculosis InhA using trans-2-dodecenoyl-coenzyme as substrate at 50 uM in presence of […] relative to control
[6] = target: T2, Enoyl-[acyl-carrier-protein] reductase [NADH] (Mycobacterium tuberculosis); assay: Inhibition of his6-tagged Mycobacterium tuberculosis InhA using trans-2-dodecenoyl-coenzyme as substrate at 10 uM in presence of […] relative to control
[7] = target: T2, Enoyl-[acyl-carrier-protein] reductase [NADH] (Mycobacterium tuberculosis); assay: Inhibition of his6-tagged Mycobacterium tuberculosis InhA using trans-2-dodecenoyl-coenzyme as substrate at 500 uM in presence of […] relative to control
[8] = Selectivity index, ratio of IC50 for cytotoxicity against human HCT-116 cells assessed as inhibition of cell growth to MIC for antimycobacterial activity against Mycobacterium tuberculosis H37Rv assessed as reduction in microbial growth; format: toxicity, cell-based
How it was run: (§2)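 Selectivity index: IC50 on each human cell line (72 h SRB assay) divided by MIC against Mtb H37Rv (MTT microassay).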

[9] = Selectivity index, ratio of IC50 for cytotoxicity against human HepG2 cells assessed as inhibition of cell growth to MIC for antimycobacterial activity against Mycobacterium tuberculosis H37Rv assessed as reduction in microbial growth; format: toxicity, cell-based; how it was run: as §2
HCT-116 = assay: Cytotoxicity against human HCT-116 cells assessed as inhibition of cell growth incubated for 72 hrs by SRB assay; format: functional, cell-based; conditions: HCT-116, 72 h
How it was run: (§3)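 Seeded 24 h before dosing (HCT116 1500, CACO2 2500, HepG2 9000, WI38hTERT 3500 cells/well); HCT116 in DMEM high-glucose, others in MEM, 10% FBS (20% for CACO2); serial 2-fold dilutions for 72 h at 37 °C, 5% CO2; SRB staining, OD 490 nm; background-subtracted, normalized to untreated; duplicate points, ≥3 independent experiments; IC50 by four-parameter logistic fit.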

Caco-2 = assay: Cytotoxicity against human Caco-2 cells assessed as inhibition of cell growth incubated for 72 hrs by SRB assay; format: functional, cell-based; conditions: Caco-2, 72 h; how it was run: as §3
HepG2 = assay: Cytotoxicity against human HepG2 cells assessed as inhibition of cell growth incubated for 72 hrs by SRB assay; format: functional, cell-based; conditions: HepG2, 72 h; how it was run: as §3
WI-38 = assay: Cytotoxicity against human WI-38 cells assessed as inhibition of cell growth incubated for 72 hrs by SRB assay; format: functional, cell-based; conditions: WI-38, 72 h; how it was run: as §3
[10] = Selectivity index, ratio of IC50 for cytotoxicity against human Caco-2 cells assessed as inhibition of cell growth to MIC for antimycobacterial activity against Mycobacterium tuberculosis H37Rv assessed as reduction in microbial growth; format: toxicity, cell-based; how it was run: as §2
[11] = Selectivity index, ratio of IC50 for cytotoxicity against human WI-38 cells assessed as inhibition of cell growth to MIC for antimycobacterial activity against Mycobacterium tuberculosis H37Rv assessed as reduction in microbial growth; format: toxicity, cell-based; how it was run: as §2
[12] = target: T2, Enoyl-[acyl-carrier-protein] reductase [NADH] (Mycobacterium tuberculosis); assay: Inhibition of his6-tagged Mycobacterium tuberculosis InhA using trans-2-dodecenoyl-coenzyme as substrate at 100 uM in presence of […] relative to control
[13] = tested on: Mycobacterium tuberculosis; assay: Antimycobacterial activity against Mycobacterium tuberculosis H37Rv assessed as reduction in microbial growth; format: functional; how it was run: as §1

In the case of CN(C)S(=O)(=O)c1ccc(NCc2cn(Cc3ccc(Oc4ccccc4)c(O)c3)nn2)c2nonc12, the IC50 ([1]; read-out: IC50) is reported as 733 nM and the MIC [2] is reported as over 52 µg/mL.
O=C(NCc1cn(Cc2ccc(Oc3ccccc3)c(O)c2)nn1)c1cc2cc(O)ccc2oc1=O showed an IC50 ([1]; read-out: IC50) of 844 nM and an MIC [2] of over 4.8 µg/mL.
In the case of C#CCNC(=O)c1cc2ccccc2oc1=O, the inhibition [3] is reported as “inactive”.
With O=c1cc(OCc2cn(Cc3ccc(Oc4ccccc4)c(O)c3)nn2)c2ccccc2o1 the IC50 ([1]; read-out: IC50) was 181 nM and the MIC [2] was 2.2 µg/mL.
For Oc1cc2ccc1Oc1ccc(cc1)CCc1ccc(c(O)c1)Oc1ccc(cc1)CC2, the IC50 [4] was 4700 nM.
In the case of CCCCCCc1ccc(Oc2ccc(Cn3cc(CNC(=O)c4cc5ccc(N(CC)CC)cc5oc4=O)nn3)cc2)c(O)c1, the inhibition [5] is reported as 53.7%, the inhibition [6] is reported as 31.5% and the MIC [2] is reported as over 60 µg/mL.
For C#CCOc1cc(=O)oc2ccccc12, the inhibition [7] was “inactive”.
With CCN(CC)c1ccc2cc(C(=O)NCc3cn(Cc4ccc(Oc5ccccc5)c(O)c4)nn3)c(=O)oc2c1 the IC50 ([1]; read-out: IC50) was 3550 nM and the MIC [2] was over 54 µg/mL.
In the case of CCN(CC)c1ccc2c(OCc3cn(Cc4ccc(Oc5ccccc5)c(O)c4)nn3)cc(=O)oc2c1, the selectivity ratio [8] is reported as 0.4, the selectivity ratio [9] is reported as 1.3 and the IC50 ([1]; read-out: IC50) is reported as 54 nM. It also gave an MIC [2] of 0.7 µg/mL, an IC50 (HCT-116) of 530 nM and an IC50 (Caco-2) of 1100 nM. For the same compound, the IC50 (HepG2) was 1600 nM, the IC50 (WI-38) was 600 nM and the selectivity ratio [10] was 0.9. It also gave a selectivity ratio [11] of 0.5.
Work on O=c1ccc2ccc(OCc3cn(Cc4ccc(Oc5ccccc5O)cc4)nn3)cc2o1 yielded an inhibition [5] of 10% and an MIC [2] of 2.2 µg/mL.
COc1cccc2cc(C(=O)NCc3cn(Cc4ccc(Oc5ccccc5)c(O)c4)nn3)c(=O)oc12 gave an IC50 ([1]; read-out: IC50) of 740 nM and an MIC [2] of 5 µg/mL.
In the case of Cc1cc(=O)oc2cc(OCc3cn(Cc4ccc(Oc5ccccc5)c(O)c4)nn3)ccc12, the selectivity ratio [8] is reported as 19.1, the selectivity ratio [9] is reported as 24.8 and the IC50 ([1]; read-out: IC50) is reported as 205 nM. It also gave an MIC [2] of 0.6 µg/mL, an IC50 (HCT-116) of 23900 nM and an IC50 (Caco-2) of 25000 nM. For the same compound, the IC50 (HepG2) was 31000 nM, the IC50 (WI-38) was over 100000 nM and the selectivity ratio [10] was 20. For the same compound, the selectivity ratio [11] was over 80.
Cc1cc(=O)oc2cc(OCc3cnnn3Cc3ccc(Oc4ccccc4)c(O)c3)ccc12 showed an IC50 ([1]; read-out: IC50) of 510 nM.
With O=C(NCc1cn(Cc2ccc(Oc3ccccc3)c(O)c2)nn1)c1cc2ccccc2oc1=O the IC50 ([1]; read-out: IC50) was 598 nM and the MIC [2] was 4.7 µg/mL.
O=[N+]([O-])c1ccc(NCc2cn(Cc3ccc(Oc4ccccc4)c(O)c3)nn2)c2nonc12 showed an IC50 ([1]; read-out: IC50) of 459 nM and an MIC [2] of 4.6 µg/mL.
For CCCCCCc1ccc(Oc2ccc(Cn3cc(CNc4ccc([N+](=O)[O-])c5nonc45)nn3)cc2)c(O)c1, the selectivity ratio [8] was 3.5, the selectivity ratio [9] was 10.8 and the inhibition [5] was 32.3%. It also gave an inhibition [6] of 11.4%, an MIC [2] of 1.4 µg/mL and an IC50 (HCT-116) of 8700 nM. For the same compound, the IC50 (Caco-2) was 26100 nM, the IC50 (HepG2) was 26900 nM and the IC50 (WI-38) was 52900 nM. It also gave a selectivity ratio [10] of 10.5 and a selectivity ratio [11] of 21.2.
For O=C(O)c1cn(C2CC2)c2cc(N3CCNCC3)c(F)cc2c1=O [CIPROFLOXACIN], the IC50 [1] was “Not Active” and the MIC [2] was 0.8 µg/mL.
C#CCNC(=O)c1cc2ccc(N(CC)CC)cc2oc1=O showed an inhibition [7] of 10%.
Compound [N-]=[N+]=NCc1ccc(Oc2ccccc2)c(O)c1 has an IC50 ([1]; read-out: IC50) of 843 nM.
With C#CCOc1ccc2ccc(=O)oc2c1 the inhibition [3] was 99% and the inhibition [12] was 30%.
O=c1ccc2ccc(OCc3cnnn3Cc3ccc(Oc4ccccc4)c(O)c3)cc2o1 gave an IC50 ([1]; read-out: IC50) of 630 nM.
C#CCOc1ccc2c(C)cc(=O)oc2c1 showed an inhibition [3] of 37% and an inhibition [7] of 90%.
With CCCCCCCCc1ccc(Oc2ccccc2)c(O)c1 the MIC [13] was 6.4 µM.
With COc1ccc2cc(C(=O)NCc3cn(Cc4ccc(Oc5ccccc5)c(O)c4)nn3)c(=O)oc2c1 the IC50 ([1]; read-out: IC50) was 345 nM and the MIC [2] was over 5 µg/mL.
O=c1ccc2ccc(OCc3cn(Cc4ccc(Oc5ccccc5)c(O)c4)nn3)cc2o1 gave an IC50 ([1]; read-out: IC50) of 163 nM and an MIC [2] of 2.2 µg/mL.
